Measured values taken from ChEMBL document CHEMBL4715736, “Identification of anticancer agents based on the thieno[2,3-b]pyridine and 1H-pyrazole molecular scaffolds” (2016).

Key:
Type in all cases: functional
MOLT-4 = assay: Growth inhibition of human MOLT-4 cells assessed as cell growth at 0.01 uM incubated for 48 hrs by sulforhodamine B assay relative to control; details: read-out: Activity
RPMI-8226 = assay: Growth inhibition of human RPMI-8226 cells assessed as cell growth at 0.01 uM incubated for 48 hrs by sulforhodamine B assay relative to control; details: read-out: Activity
NCI-H226 = assay: Growth inhibition of human NCI-H226 cells assessed as cell growth at 0.01 uM incubated for 48 hrs by sulforhodamine B assay relative to control; details: read-out: Activity
HCT-116 [1] = assay: Growth inhibition of human HCT-116 cells assessed as cell growth at 0.01 uM incubated for 48 hrs by sulforhodamine B assay relative to control; details: read-out: Activity
SF-539 [2] = assay: Growth inhibition of human SF-539 cells assessed as cell growth at 0.01 uM incubated for 48 hrs by sulforhodamine B assay relative to control; details: read-out: Activity
Malme-3M = assay: Growth inhibition of human Malme-3M cells assessed as cell growth at 0.01 uM incubated for 48 hrs by sulforhodamine B assay relative to control; details: read-out: Activity
OVCAR-3 = assay: Growth inhibition of human OVCAR-3 cells assessed as cell growth at 0.01 uM incubated for 48 hrs by sulforhodamine B assay relative to control; details: read-out: Activity
SK-OV-3 = assay: Growth inhibition of human SK-OV-3 cells assessed as cell growth at 0.01 uM incubated for 48 hrs by sulforhodamine B assay relative to control; details: read-out: Activity
MDA-MB-231 = assay: Growth inhibition of human MDA-MB-231 cells assessed as cell growth at 0.01 uM incubated for 48 hrs by sulforhodamine B assay relative to control; details: read-out: Activity
Hs-578T = assay: Growth inhibition of human Hs-578T cells assessed as cell growth at 0.01 uM incubated for 48 hrs by sulforhodamine B assay relative to control; details: read-out: Activity
HCT-116 [3] = assay: Growth inhibition of human HCT-116 cells assessed as cell growth at 0.1 uM incubated for 48 hrs by sulforhodamine B assay relative to control; details: read-out: Activity
U-251 = assay: Growth inhibition of human U-251 cells assessed as cell growth at 0.1 uM incubated for 48 hrs by sulforhodamine B assay relative to control; details: read-out: Activity
SK-MEL-2 [4] = assay: Growth inhibition of human SK-MEL-2 cells assessed as cell growth at 0.1 uM incubated for 48 hrs by sulforhodamine B assay relative to control; details: read-out: Activity
UACC-257 [5] = assay: Growth inhibition of human UACC-257 cells assessed as cell growth at 0.1 uM incubated for 48 hrs by sulforhodamine B assay relative to control; details: read-out: Activity
CAKI-1 = assay: Growth inhibition of human CAKI-1 cells assessed as cell growth at 0.1 uM incubated for 48 hrs by sulforhodamine B assay relative to control; details: read-out: Activity
Summary of the method: (§1)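 NCI Developmental Therapeutics Program NCI60 panel. Compounds that were active in the 10 µM one-dose screen went on to dose–response testing. Growth at each concentration is expressed relative to untreated control (100%). GI50 (concentration giving 50% of maximal inhibition of proliferation) and TGI (concentration giving total growth inhibition) were derived from the curves.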

SN12C [6] = assay: Growth inhibition of human SN12C cells assessed as cell growth at 0.1 uM incubated for 48 hrs by sulforhodamine B assay relative to control; details: read-out: Activity
CCRF-CEM [7] = assay: Growth inhibition of human CCRF-CEM cells assessed as cell growth at 1 uM incubated for 48 hrs by sulforhodamine B assay relative to control; details: read-out: Activity; summary of the method: as §1
K562 = assay: Growth inhibition of human K562 cells assessed as cell growth at 1 uM incubated for 48 hrs by sulforhodamine B assay relative to control; details: read-out: Activity
NCI-H23 = assay: Growth inhibition of human NCI-H23 cells assessed as cell growth at 1 uM incubated for 48 hrs by sulforhodamine B assay relative to control; details: read-out: Activity
OVCAR-8 = assay: Growth inhibition of human OVCAR-8 cells assessed as cell growth at 1 uM incubated for 48 hrs by sulforhodamine B assay relative to control; details: read-out: Activity
A498 = assay: Growth inhibition of human A498 cells assessed as cell growth at 1 uM incubated for 48 hrs by sulforhodamine B assay relative to control; details: read-out: Activity; summary of the method: as §1
ACHN [8] = assay: Growth inhibition of human ACHN cells assessed as cell growth at 1 uM incubated for 48 hrs by sulforhodamine B assay relative to control; details: read-out: Activity
CCRF-CEM [9] = assay: Growth inhibition of human CCRF-CEM cells assessed as cell growth at 100 uM incubated for 48 hrs by sulforhodamine B assay relative to control; details: read-out: Activity; summary of the method: as §1
NCI-H322M = assay: Growth inhibition of human NCI-H322M cells assessed as cell growth at 100 uM incubated for 48 hrs by sulforhodamine B assay relative to control; details: read-out: Activity
KM12 = assay: Growth inhibition of human KM12 cells assessed as cell growth at 100 uM incubated for 48 hrs by sulforhodamine B assay relative to control; details: read-out: Activity
UACC-257 [10] = assay: Growth inhibition of human UACC-257 cells assessed as cell growth at 100 uM incubated for 48 hrs by sulforhodamine B assay relative to control; details: read-out: Activity
SN12C [11] = assay: Growth inhibition of human SN12C cells assessed as cell growth at 100 uM incubated for 48 hrs by sulforhodamine B assay relative to control; details: read-out: Activity
CCRF-CEM [12] = assay: Growth inhibition of human CCRF-CEM cells incubated for 48 hrs by sulforhodamine B assay; summary of the method: as §1
SF-539 [13] = assay: Growth inhibition of human SF-539 cells incubated for 48 hrs by sulforhodamine B assay; details: for CC50: read-out: LC50 (the source's name)
Summary of the method: (§2)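 NCI DTP 60-line human tumour panel. Dose-response curves were run only for ligands active in the initial 10 µM screen. GI50 (concentration giving 50% of maximal inhibition of proliferation) and TGI (concentration giving total growth inhibition) were derived from these curves.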

M14 = assay: Growth inhibition of human M14 cells incubated for 48 hrs by sulforhodamine B assay
Summary of the method: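 NCI60 panel at the NCI Developmental Therapeutics Program. Only compounds active in the 10 µM screen went to dose-response testing. GI50, the concentration giving 50% of maximal inhibition of proliferation, and TGI, the concentration giving total growth inhibition, were derived from the dose-response curves.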

SK-MEL-2 [14] = assay: Growth inhibition of human SK-MEL-2 cells incubated for 48 hrs by sulforhodamine B assay; summary of the method: as §2
SK-MEL-28 = assay: Growth inhibition of human SK-MEL-28 cells incubated for 48 hrs by sulforhodamine B assay; summary of the method: as §2
OVCAR-5 = assay: Growth inhibition of human OVCAR-5 cells incubated for 48 hrs by sulforhodamine B assay; details: for CC50: read-out: LC50 (the source's name); summary of the method: as §2
ACHN [15] = assay: Growth inhibition of human ACHN cells incubated for 48 hrs by sulforhodamine B assay; details: for CC50: read-out: LC50 (the source's name); summary of the method: as §1
T47D = assay: Growth inhibition of human T47D cells incubated for 48 hrs by sulforhodamine B assay; details: for CC50: read-out: LC50 (the source's name); summary of the method: as §2

Nc1c(C(=O)Nc2ccccc2)sc2nc3c(cc12)CN(Cc1ccccc1)CC3
growth at 0.01 µM (MOLT-4): 97% | growth at 0.01 µM (RPMI-8226): 97% | growth at 0.01 µM (NCI-H226): 98% | growth at 0.01 µM (HCT-116 [1]): 100% | growth at 0.01 µM (SF-539 [2]): 96% | growth at 0.01 µM (Malme-3M): 87% | growth at 0.01 µM (OVCAR-3): 98% | growth at 0.01 µM (SK-OV-3): 97% | growth at 0.01 µM (MDA-MB-231): 101% | growth at 0.01 µM (Hs-578T): 88% | growth at 0.1 µM (HCT-116 [3]): 92% | growth at 0.1 µM (U-251): 98% | growth at 0.1 µM (SK-MEL-2 [4]): 95% | growth at 0.1 µM (UACC-257 [5]): 95% | growth at 0.1 µM (CAKI-1): 86% | growth at 0.1 µM (SN12C [6]): 94% | growth at 1 µM (CCRF-CEM [7]): 92% | growth at 1 µM (K562): 88% | growth at 1 µM (NCI-H23): 101% | growth at 1 µM (OVCAR-8): 98% | growth at 1 µM (A498): 72% | growth at 1 µM (ACHN [8]): 87% | growth at 100 µM (CCRF-CEM [9]): 36% | growth at 100 µM (NCI-H322M): 59% | growth at 100 µM (KM12): 25% | growth at 100 µM (UACC-257 [10]): 44% | growth at 100 µM (SN12C [11]): 47% | GI50 (CCRF-CEM [12]): 50.3 µM | LC50 (CCRF-CEM [12]): > 100 µM | TGI (CCRF-CEM [12]): > 100 µM | GI50 (SF-539 [13]): 2.78 µM | TGI (SF-539 [13]): > 100 µM | CC50 (SF-539 [13]): > 100 µM | GI50 (M14): 30.8 µM | LC50 (concentration killing 50% of cells) (M14): > 100 µM | TGI (M14): > 100 µM | GI50 (SK-MEL-2 [14]): 20.3 µM | LC50 (SK-MEL-2 [14]): > 100 µM | TGI (SK-MEL-2 [14]): > 100 µM | GI50 (SK-MEL-28): 23.2 µM | LC50 (SK-MEL-28): > 100 µM | TGI (SK-MEL-28): > 100 µM | GI50 (OVCAR-5): > 100 µM | TGI (OVCAR-5): > 100 µM | CC50 (OVCAR-5): > 100 µM | GI50 (ACHN [15]): 5.5 µM | TGI (ACHN [15]): > 100 µM | CC50 (ACHN [15]): > 100 µM | GI50 (T47D): 16.2 µM | TGI (T47D): > 100 µM | CC50 (T47D): > 100 µM

COc1cccc(NC(=O)c2sc3nc4c(cc3c2N)CN(Cc2ccccc2)CC4)c1
growth at 0.01 µM (MOLT-4): 102% | growth at 0.01 µM (RPMI-8226): 98% | growth at 0.01 µM (NCI-H226): 93% | growth at 0.01 µM (HCT-116 [1]): 91% | growth at 0.01 µM (SF-539 [2]): 86% | growth at 0.01 µM (Malme-3M): 97% | growth at 0.01 µM (OVCAR-3): 107% | growth at 0.01 µM (SK-OV-3): 92% | growth at 0.01 µM (MDA-MB-231): 107% | growth at 0.01 µM (Hs-578T): 88% | growth at 0.1 µM (HCT-116 [3]): 96% | growth at 0.1 µM (U-251): 98% | growth at 0.1 µM (SK-MEL-2 [4]): 112% | growth at 0.1 µM (UACC-257 [5]): 91% | growth at 0.1 µM (CAKI-1): 91% | growth at 0.1 µM (SN12C [6]): 93% | growth at 1 µM (CCRF-CEM [7]): 82% | growth at 1 µM (K562): 31% | growth at 1 µM (NCI-H23): 89% | growth at 1 µM (OVCAR-8): 90% | growth at 1 µM (A498): 79% | growth at 1 µM (ACHN [8]): 92% | growth at 100 µM (CCRF-CEM [9]): 21% | growth at 100 µM (NCI-H322M): 18% | growth at 100 µM (KM12): -37% | growth at 100 µM (UACC-257 [10]): 21% | growth at 100 µM (SN12C [11]): 16% | GI50 (CCRF-CEM [12]): 29.5 µM | LC50 (CCRF-CEM [12]): > 100 µM | TGI (CCRF-CEM [12]): > 100 µM | GI50 (SF-539 [13]): 1.99 µM | TGI (SF-539 [13]): 6.56 µM | CC50 (SF-539 [13]): 36.4 µM | GI50 (M14): 12.7 µM | LC50 (concentration killing 50% of cells) (M14): > 100 µM | TGI (M14): 86.8 µM | GI50 (SK-MEL-2 [14]): 10.3 µM | LC50 (SK-MEL-2 [14]): > 100 µM | TGI (SK-MEL-2 [14]): 44.5 µM | GI50 (SK-MEL-28): 2.8 µM | LC50 (SK-MEL-28): > 100 µM | TGI (SK-MEL-28): 29.7 µM | GI50 (OVCAR-5): 36.9 µM | TGI (OVCAR-5): > 100 µM | CC50 (OVCAR-5): > 100 µM | GI50 (ACHN [15]): 3.46 µM | TGI (ACHN [15]): 64.5 µM | CC50 (ACHN [15]): > 100 µM | GI50 (T47D): 4.62 µM | TGI (T47D): 47.3 µM | CC50 (T47D): > 100 µM
